Measured values reported in ChEMBL document CHEMBL4393654, “Discovery and Early Clinical Development of an Inhibitor of 5-Lipoxygenase Activating Protein (AZD5718) for Treatment of Coronary Artery Disease” (J Med Chem, 2019).
≈ marks a conversion by molar mass, not a printed value. Calls of active or inactive are those of the source. The calls are words filed in the database; no cut-off is given here.

Experiments:
[1] = target: T1, Arachidonate 5-lipoxygenase-activating protein (Homo sapiens) (UniProt P20292); experiment: Inhibition of FLAP in human whole blood assessed as reduction in calcium ionophore-stimulated LTB4 production preincubated for 4 hrs followed by calcium ionophore stimulation and measured after 20 mins by EIA; assay type: tissue-based
T1 sequence (whole entry): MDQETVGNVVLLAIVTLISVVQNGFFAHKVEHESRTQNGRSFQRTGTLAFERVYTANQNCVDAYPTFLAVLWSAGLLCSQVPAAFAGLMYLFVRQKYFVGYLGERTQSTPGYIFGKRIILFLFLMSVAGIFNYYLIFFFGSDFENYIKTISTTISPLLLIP
Procedure, shortened: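 Fresh human whole blood was incubated with compound for 4 h, then stimulated with calcium ionophore, and LTB4 production was measured as the 5-LO pathway read-out. IC50 was also converted to a free value: IC50 × (Fu/100), where Fu = 100 − human plasma protein binding (%).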

THP-1 = experiment: Cytotoxicity against human THP1 cells assessed as reduction in cell viability measured after 48 hrs by resazurin assay; assay type: cell-based; conditions: THP-1, 48 h
HepG2 = experiment: Cytotoxicity against human HepG2 cells assessed as reduction in ATP depletion in presence of glucose/galactose; assay type: cell-based
[2] = target: Prostaglandin G/H synthase 1 (Homo sapiens) (UniProt P23219); experiment: Activity at COX1 in human whole blood assessed as effect on […] production by EIA; assay type: tissue-based
Sequence of Prostaglandin G/H synthase 1 (Homo sapiens) (P23219 whole entry): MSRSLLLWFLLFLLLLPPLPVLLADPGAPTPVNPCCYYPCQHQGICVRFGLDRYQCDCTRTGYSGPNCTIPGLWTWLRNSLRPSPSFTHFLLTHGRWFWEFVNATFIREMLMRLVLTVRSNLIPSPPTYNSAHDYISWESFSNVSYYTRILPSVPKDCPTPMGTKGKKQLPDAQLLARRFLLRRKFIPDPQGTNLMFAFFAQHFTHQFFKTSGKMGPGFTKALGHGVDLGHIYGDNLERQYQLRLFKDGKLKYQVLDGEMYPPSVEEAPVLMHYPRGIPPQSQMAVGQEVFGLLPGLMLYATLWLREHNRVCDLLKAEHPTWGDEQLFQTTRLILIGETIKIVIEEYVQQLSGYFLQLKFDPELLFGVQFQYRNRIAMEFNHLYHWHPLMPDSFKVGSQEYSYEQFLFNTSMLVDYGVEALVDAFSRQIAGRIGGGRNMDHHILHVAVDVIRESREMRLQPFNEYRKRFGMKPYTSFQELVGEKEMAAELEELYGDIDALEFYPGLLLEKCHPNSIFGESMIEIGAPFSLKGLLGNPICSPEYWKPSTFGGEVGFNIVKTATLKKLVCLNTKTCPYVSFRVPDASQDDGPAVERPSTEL

[3] = target: T2, Prostaglandin G/H synthase 2 (Homo sapiens) (UniProt P35354); experiment: Activity at COX2 in human whole blood assessed as effect on LPS-induced PGE2 production preincubated for 15 mins followed by LPS-stimulation and measured after overnight incubation by EIA; assay type: tissue-based
T2 sequence (whole entry): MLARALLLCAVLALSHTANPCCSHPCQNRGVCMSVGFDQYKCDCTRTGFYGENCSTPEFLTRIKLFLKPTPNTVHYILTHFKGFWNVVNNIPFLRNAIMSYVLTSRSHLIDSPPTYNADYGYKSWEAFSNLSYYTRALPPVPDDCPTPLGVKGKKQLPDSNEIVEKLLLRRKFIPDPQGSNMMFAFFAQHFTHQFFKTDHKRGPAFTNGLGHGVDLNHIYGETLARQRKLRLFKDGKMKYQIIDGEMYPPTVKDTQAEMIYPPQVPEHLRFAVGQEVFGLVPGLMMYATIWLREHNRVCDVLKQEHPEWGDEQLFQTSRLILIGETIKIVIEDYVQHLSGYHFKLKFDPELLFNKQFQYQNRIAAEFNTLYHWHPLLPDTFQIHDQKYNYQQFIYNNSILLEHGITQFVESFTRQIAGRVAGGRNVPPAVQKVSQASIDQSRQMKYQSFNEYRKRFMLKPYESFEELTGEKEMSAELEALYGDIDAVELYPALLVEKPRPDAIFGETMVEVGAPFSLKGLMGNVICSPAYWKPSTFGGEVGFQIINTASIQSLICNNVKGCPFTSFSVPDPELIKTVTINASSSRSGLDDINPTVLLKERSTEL

Canis familiaris [4] = experiment: Ex vivo inhibition of FLAP in po dosed Beagle dog assessed as reduction in ionophore-stimulated LTB4 production administered daily for 3 consecutive days measured during compound dosing by LC-MS/MS analysis; assay type: functional, organism-based; conditions: Canis lupus familiaris
Procedure, shortened: (§1)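 Beagle dogs were given oral doses once daily for 3 consecutive days at 0.02, 0.09 or 0.2 mg/kg (n=3 per dose). Blood was stimulated ex vivo with calcium ionophore, and LTB4 production was measured during dosing and up to 24 h after the last dose. Results were baseline-corrected, plotted with plasma concentration and reported as medians.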

Canis familiaris [5] = experiment: Ex vivo inhibition of FLAP in Beagle dog assessed as reduction in ionophore-stimulated LTB4 production at 0.9 mg/kg, po measured within 2.5 hrs relative to control; assay type: functional, Canis lupus familiaris
Procedure, shortened: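 Two beagle dogs were given a single oral dose of 0.9 mg/kg. LTB4 production in calcium ionophore-stimulated blood was followed ex vivo over time and compared with pre-dose baseline.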

Canis familiaris [6] = experiment: Ex vivo inhibition of FLAP in Beagle dog assessed as reduction in ionophore-stimulated LTB4 production at 0.18 mg/kg, po on day1 and 0.09 mg/kg, po on day 3 measured after 4 to 9 hrs relative to control; assay type: functional, Canis lupus familiaris
Procedure, shortened: (§2)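 Two beagle dogs were given two oral doses 48 h apart: 0.18 mg/kg on day 1 and 0.09 mg/kg on day 3. LTB4 production in calcium ionophore-stimulated blood was followed ex vivo after each dose, including 48 h after the second dose, and compared with baseline.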

Canis familiaris [7] = experiment: Ex vivo reversible inhibition of FLAP in Beagle dog assessed as reduction in ionophore-stimulated LTB4 production at 0.18 mg/kg, po on day1 and 0.09 mg/kg, po on day 3 measured after 48 hrs; assay type: functional, organism-based; conditions: Canis lupus familiaris; procedure, shortened: as §2
Canis familiaris [8] = experiment: Ex vivo inhibition of FLAP in Beagle dog assessed as reduction in ionophore-stimulated LTB4 production at 0.02 to 0.2 mg/kg, po administered daily for 3 consecutive days measured 24 hrs post-last dose by LC-MS/MS analysis; assay type: functional, organism-based; conditions: Canis lupus familiaris; procedure, shortened: as §1
Canis familiaris [9] = experiment: Ex vivo inhibition of FLAP in Beagle dog assessed as reduction in LTE4 level in urine at 0.09 to 0.2 mg/kg, po administered daily for 3 consecutive days measured 24 hrs post-last dose by colorimetric method; assay type: functional, Canis lupus familiaris
Procedure, shortened: (§3)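 Urinary LTE4 was measured at baseline and over the final 24 h of dosing in beagle dogs given oral doses once daily for 3 consecutive days (0.02, 0.09 or 0.2 mg/kg, n=3 per dose). Dogs with baseline uLTE4 below the LOQ were excluded. Inhibition was expressed relative to each dog's own baseline.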

Canis familiaris [10] = experiment: Ex vivo inhibition of FLAP in Beagle dog assessed as reduction in LTE4 level in urine at 0.02 mg/kg, po administered daily for 3 consecutive days measured 24 hrs post-last dose by colorimetric method relative to control; assay type: functional; conditions: Canis lupus familiaris; procedure, shortened: as §3
Homo sapiens [11] = experiment: Suppression of calcium ionophore-stimulated LTB4 production in po dosed human blood administered as single dose; assay type: functional, organism-based
Procedure, shortened: (§4)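 Fresh blood drawn from healthy volunteers dosed with an oral suspension. Single doses were 25–1200 mg (SAD). Multiple dosing was 60, 180, 300 or 600 mg once daily for 10 days (MAD). LTB4 was measured after ex vivo calcium ionophore stimulation, relative to baseline.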

Homo sapiens [12] = experiment: Suppression of calcium ionophore-stimulated LTB4 production in po dosed human blood administered daily for 10 days; assay type: functional, organism-based; procedure, shortened: as §4
Homo sapiens [13] = experiment: Suppression of urine LTE4 level in po dosed human administered as single dose; assay type: functional, organism-based
Procedure, shortened: (§5)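 Endogenous urinary LTE4 measured relative to baseline in healthy volunteers. Subjects received an oral suspension as single doses of 25–1200 mg, or 60–600 mg once daily for 10 days.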

Homo sapiens [14] = experiment: Suppression of urine LTE4 level in po dosed human administered daily for 10 days; assay type: functional, organism-based; procedure, shortened: as §5
Homo sapiens [15] = experiment: Suppression of calcium ionophore-stimulated LTB4 production in human assessed as Cmin required to show >80% reduction in plasma LTB4 levels at 60 to 1200 mg, po administered as single dose measured after 24 hrs; assay type: functional
Canis lupus familiaris = species: Canis lupus familiaris; experiment: Inhibition of FLAP in dog whole blood assessed as reduction in calcium ionophore-stimulated LTB4 production; assay type: tissue-based
Canis familiaris [16] = experiment: Ex vivo inhibition of FLAP in po dosed Beagle dog assessed as reduction in ionophore-stimulated LTB4 production; assay type: functional, Canis lupus familiaris
[17] = Octanol-phosphate buffer partition co-efficient, log D of the compound at pH 7.4 after 2 hrs by LC-MS/MS-based shake flask method; assay type: physicochemical
Procedure, shortened: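 Distribution between octanol and water at pH 7.4.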

[18] = Aqueous solubility of the compound in pH 7.4 phosphate buffer measured after 24 hrs by LC-MS/MS-based shake flask method; assay type: physicochemical
[19] = target: T3, Arachidonate 5-lipoxygenase-activating protein (Homo sapiens, UniProt P20292); experiment: Inhibition of [3H]MK0591 binding to human FLAP expressed in […] cell membranes measured after 60 to 80 mins by microbeta scintillation counting method
T3 sequence (P20292 whole entry): T1 sequence (whole entry)

[20] = Intrinsic clearance in human hepatocytes assessed per million cells at 1 uM measured after 2 to 60 mins by LC-MS/MS analysis; assay type: ADME, cell-based, Hepatocyte; conditions: read-out: CLH
[21] = Intrinsic clearance in rat hepatocytes assessed per million cells at 1 uM measured after 2 to 60 mins by LC-MS/MS analysis; assay type: ADME, cell-based, Hepatocyte; conditions: read-out: CLH
Procedure, shortened: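 Rat hepatocyte incubation of the compound; intrinsic clearance measured after incubation.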

[22] = Passive apparent permeability across apical to basolateral side in human Caco2 cells at pH 6.5; assay type: ADME, cell-based; conditions: Caco-2, pH 6.5
Procedure, shortened: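 Passive permeability across Caco-2 monolayers, measured in the A to B direction at pH 6.5.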

[23] = Mutagenicity in Salmonella typhimurium TA98 in presence of rat S9 fraction by Ames test; assay type: toxicity, subcellular; conditions: salmonella enterica subsp. enterica serovar typhimurium
Procedure, shortened: (§6)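 Ames bacterial mutagenicity test in S. typhimurium TA98 and TA100. Run with and without metabolic activation by rat S9 fraction.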

[24] = Mutagenicity in Salmonella typhimurium TA98 in absence of rat S9 fraction by Ames test; assay type: toxicity; conditions: salmonella enterica subsp. enterica serovar typhimurium; procedure, shortened: as §6
[25] = Mutagenicity in Salmonella typhimurium TA100 in presence of rat S9 fraction by Ames test; assay type: toxicity, subcellular; conditions: salmonella enterica subsp. enterica serovar typhimurium; procedure, shortened: as §6
[26] = Mutagenicity in Salmonella typhimurium TA100 in absence of rat S9 fraction by Ames test; assay type: toxicity; conditions: salmonella enterica subsp. enterica serovar typhimurium; procedure, shortened: as §6

| SMILES | fIC50 [1] | IC50 (THP-1) | IC50 (HepG2) | Activity [2] | Activity [3] | logD at 2 h [17] | solubility thermodynamic at 24 h [18] | hepatocyte CLint at 1 µM [20] | hepatocyte CLint at 1 µM [21] | further results |
| --- | --- | --- | --- | --- | --- | --- | --- | --- | --- | --- |
| Cc1cc(-c2ccc(C(=O)[C@@H]3CCCC[C@H]3C(=O)Nc3cnn4c3C(=O)NCC4)cc2)n[nH]1 | 2 nM | > 250 µM | > 250 µM | inactive | inactive | – | – | – | – | inhibition (Canis familiaris [4]): Dose-dependent effect; %max (Canis familiaris [5]): >90%; %max (Canis familiaris [6]): >90%; inhibition (Canis familiaris [7]): Active; inhibition (Canis familiaris [8]): inactive; inhibition (INH) (Canis familiaris [9]): 100%; inhibition in vivo at 0.02 mg/kg (Canis familiaris [10]): 60%; Activity (Homo sapiens [11]): Dose-dependent effect; Activity (Homo sapiens [12]): Dose-dependent effect; Activity (Homo sapiens [13]): Dose-dependent effect; Activity (Homo sapiens [14]): Dose-dependent effect; Cmin (Homo sapiens [15]): >15 nM; fIC50 (Canis lupus familiaris): 1 nM; fIC50 (Canis familiaris [16]): 0.1 nM |
| Cc1cc(-c2ccc(C(=O)[C@@H]3CCCC[C@H]3C(=O)Nc3cnn(C)c3C(=O)NO)cc2)[nH]n1 | – | – | – | – | – | 2.1 | 224 µM (≈ 101 µg/mL) | – | – | IC50 [19]: 0.047 µM |
| Cc1cc(-c2ccc(C(=O)[C@@H]3CCCC[C@H]3C(=O)Nc3c(C(N)=O)n[nH]c3C)cc2)[nH]n1 | – | – | – | – | – | 2.3 | 402 µM (≈ 175 µg/mL) | 6.7 µL/min/1e6 cells | 14.4 µL/min/1e6 cells | Papp A→B [22]: 0.15 ×10⁻⁶ cm/s |
| Cc1cc(-c2ccc(C(=O)[C@@H]3CCCC[C@H]3C(=O)Nc3cnn(C)c3S(N)(=O)=O)cc2)n[nH]1 | 6.5 nM | > 250 µM | > 250 µM | inactive | inactive | – | – | – | – | – |
| Cc1cc(-c2ccc(C(=O)[C@@H]3CCCC[C@H]3C(=O)Nc3c(C(N)=O)n[nH]c3C)cc2)n[nH]1 | 96 nM | – | – | – | – | – | – | – | – | – |
| Cc1cc(-c2ccc(C(=O)[C@@H]3CCCC[C@H]3C(=O)Nc3cn(C)nc3C(N)=O)cc2)n[nH]1 | – | – | – | – | – | – | 60 µM (≈ 26.1 µg/mL) | 12.4 µL/min/1e6 cells | 14 µL/min/1e6 cells | Activity [23]: Non-Toxic; Activity [24]: Non-Toxic; Activity [25]: Non-Toxic; Activity [26]: Non-Toxic |
